DENV2 CPE: protects cells from dengue virus 2 cytopathic effect. DENV2-infected cells, cytopathic effect rescue, plate reader. CPE inhibition, % at 9.99 µM. 350,000 tested, 1.7% active; in the data active means CPE inhibition above about 20%, passing the limit was not always enough; inconclusive means no clear call, values can overlap the other calls; tested in BHK-21 cells;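 further: 0% = median of neutral control wells and 100% = median of positive control wells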
rRNA inh HTS: inhibits bacterial ribosomal RNA function over humanized ribosomes; E. coli WT GFP vs humanized-ribosome RFP mutants, fluorescence, 24 h; active compounds read low; DMSO median 0, no signal -100; GFP signal change (wild-type ribosome), % (concentration not given with the values); 350,000 tested, 1.6% active; AID 720706;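 active means significant combined selectivity score with lowered wild-type GFP, culture density cut under 30%, mutant RFP and density less affected; inactive means any of these conditions unmet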
miR-122 sensor: blocks miR-122 activity in Huh7 sensor cells. Huh7 miR-122 Renilla luciferase sensor, 48 h; neutral wells = 0, positive control = 100. activation (reporter increase), % at 12.5 µM. 340,000 tested, 0.3% active;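 active means mean replicate activation score at least 90 and every replicate individually at or above 90; inconclusive means only one of the two criteria met; inactive means neither criterion met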;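 further: higher luciferase means less miR-122 activity so hits act as miR-122 inhibitors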
E-sel inducer: induces E-selectin expression in human endothelial cells; P16581; HUVEC E-selectin immunofluorescence imaging; normalized: neutral wells 0, TNF-alpha wells 100; activation, % at 7.58 µM; 260,000 tested, 0.37% active; AID 686992;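 active means mean E-selectin-positive cell signal at least 10% of the positive control, reached in at least 60% of replicates, without over 20% cell loss; inconclusive means no rule given, readout overlaps actives, possibly toxicity-flagged; inactive means the rest, including those meeting only one limit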
Target sequence (P16581 whole entry, looked up): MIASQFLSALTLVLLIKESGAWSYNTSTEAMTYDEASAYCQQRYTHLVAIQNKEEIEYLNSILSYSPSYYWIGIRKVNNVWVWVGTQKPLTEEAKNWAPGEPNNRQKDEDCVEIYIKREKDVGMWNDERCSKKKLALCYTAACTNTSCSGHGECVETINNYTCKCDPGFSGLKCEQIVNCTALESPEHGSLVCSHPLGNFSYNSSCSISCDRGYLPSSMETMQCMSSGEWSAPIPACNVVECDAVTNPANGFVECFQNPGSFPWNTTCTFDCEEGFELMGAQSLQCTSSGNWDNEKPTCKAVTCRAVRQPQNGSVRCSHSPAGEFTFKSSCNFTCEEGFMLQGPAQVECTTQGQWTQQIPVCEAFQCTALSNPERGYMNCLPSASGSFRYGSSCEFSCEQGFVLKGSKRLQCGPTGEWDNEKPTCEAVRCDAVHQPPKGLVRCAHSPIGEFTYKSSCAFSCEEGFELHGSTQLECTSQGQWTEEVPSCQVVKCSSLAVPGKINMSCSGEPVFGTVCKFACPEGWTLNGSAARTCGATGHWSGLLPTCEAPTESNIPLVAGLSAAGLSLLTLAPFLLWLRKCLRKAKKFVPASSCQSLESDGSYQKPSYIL
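System: HUVEC / Compound: single concentration / Signal: immunofluorescence imaging / Read-out: percent E-selectin-positive cells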
Cneo AK release: Cryptococcus neoformans lysis via adenylate kinase release. C. neoformans lysis, adenylate kinase release luminescence, 4 h; normalised: neutral wells 0, clomiphene wells 100. AID 651654. lysis activity, % at 15 µM. 360,000 tested, 0.2% active;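 active means mean lysis activity across replicates of at least 80%, whatever share of replicates individually reach that level; inactive means mean lysis activity below 80%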
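Test system: log-phase Cryptococcus neoformans yeast cells; Quantity: yeast cell density of 5 × 10^6 cells/mL; Buffer or medium: YPD; Doses: single compound concentration per well; Timing: 4 h at 37 °C static, read 1 h later; Measured by: AK luminescence; Read-out basis: lysis from increased AK signal; Control set: Clomiphene as positive control.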
* hit, by the source's call; ? = inconclusive; / = not tested or not shown; [ ] = remark or other dose. Hits are enriched below; roughly 3.1% of the tested compounds scored in any of these assays.

SMILES	DENV2 CPE	rRNA inh HTS	miR-122 sensor	E-sel inducer	Cneo AK release
C[C@@H]1CN([C@@H](C)CO)C(=O)Cc2cc(NC(=O)C3CC3)ccc2O[C@H]1CN(C)S(=O)(=O)c1ccc(Cl)cc1	70.0*	0.0	-6.1[16.7 µM]	0.0	-3.3
CCc1cc(Cn2nc(-c3ccccc3)cc2C(=O)NCc2cccc(Br)c2)on1	90.0*	-9.6	/	0.0	4.4
CN(C)/C=N/c1nc2ccc3c(c2s1)CCCC3	-0.3	-25.9*	-4.4	/	-1.1
C[C@@H]1CN([C@@H](C)CO)C(=O)Cc2cc(NC(=O)Nc3cccc4ccccc34)ccc2O[C@H]1CN(C)Cc1ccccc1	20.4*	2.5	-9.3[16.7 µM]	0.2	1.6
CC(=O)N(C)C[C@@H]1Oc2ccc(N)cc2C(=O)N(C)C[C@H]1C	/	0.2	/	/	/
O=C(Nc1ccc(OCCO)cc1)c1csc([C@@H]2O[C@H](CO)[C@H](O)[C@H](O)[C@H]2O)n1	-7.4	5.8	-3.8	-0.1	-1.1
COc1ccc(-c2cn(CC[C@@H]3CC[C@@H](NC(=O)Cc4ccccn4)[C@H](CO)O3)nn2)cc1	-1.5	0.7	/	-0.4	4.6
COc1cc(S(=O)(=O)NC2CCCC2)c(OC)cc1Cl	/	/	293.1*	/	0.5
C[C@H]1CCCCO[C@@H](CN(C)Cc2ccccc2)[C@@H](C)CN([C@@H](C)CO)C(=O)c2cc(NC(=O)Nc3ccc(F)cc3)ccc2O1	-2.3	-10.3	-9.3[16.7 µM]	0.8	3.6
C[C@@H]1CN([C@@H](C)CO)C(=O)c2cccc(NS(C)(=O)=O)c2O[C@H]1CN(C)Cc1ccc(Oc2ccccc2)cc1	-12.7	1.0	-0.9[16.7 µM]	17.7	6.4
CCn1c(NCCO)nc2c(c1=O)C(C)(CC)Cc1ccccc1-2 (stereo not drawn)	-5.9	-28.2*	/	0.0	/
C/C=C/c1ccc([C@H]2[C@@H](CO)N3C(=O)CN(S(=O)(=O)c4cccc(F)c4)C[C@H]23)cc1	4.1	3.7	/	0.3	/
COc1ccc(Cl)cc1N(CC(=O)N1CCCC1)S(=O)(=O)c1ccc(C)cc1	0.9	-7.7	140.9*	0.5	/
Cc1n[nH]c2ccccc2c1=O	9.8	2.4	22.1	-0.2	-0.4
Cc1noc(C)c1COc1cccc(C(=O)Oc2ccc3c(c2)OCO3)c1	/	-35.2*	7.0	/	1.4
C[C@@H]1CN([C@H](C)CO)C(=O)c2cccc(NC(=O)Nc3ccc4c(c3)OCO4)c2O[C@@H]1CN(C)C(=O)Nc1ccc(C(F)(F)F)cc1	2.7	-6.4	-4.0[16.7 µM]	59.9*	-4.4
CN(Cc1ccccc1)C(=O)C(C(=O)c1ccc(F)cc1)n1cc(Cl)ccc1=O (stereo not drawn)	0.1	-29.8*	/	1.3	/
CCOC(=O)[C@]12CCC=C1N(Cc1cccc3ccccc13)C(=O)[C@H](CC(=O)N1CCCC1)C2	37.3*	/	/	/	/
COc1ccc(-c2cn(CC[C@H]3CC[C@H](NC(=O)Nc4ccc(F)cc4)[C@@H](CO)O3)nn2)cc1	-3.5	-6.3	/	-0.5	/
Cc1ccc2cc(C)c3nnc(SCC(=O)c4cccs4)n3c2c1C	2.3	-38.8*	/	-1.3	/
C[C@H]1CN([C@@H](C)CO)C(=O)Cc2cc(NC(=O)CCC(F)(F)F)ccc2O[C@@H]1CN(C)C	-0.2	9.6	-3.2[16.7 µM]	/	-0.3
C[C@@H]1CN([C@@H](C)CO)C(=O)Cc2cc(NS(C)(=O)=O)ccc2O[C@H]1CN(C)Cc1ccc(Oc2ccccc2)cc1	29.8*	-43.6	-9.8[16.7 µM]	7.7	3.0
COc1cccc(S(=O)(=O)N[C@H]2CC[C@@H](CCn3cc(-c4ccccn4)nn3)O[C@@H]2CO)c1	-2.4	-0.5	/	0.4	-0.3
CC(=O)N(C)C[C@@H]1Oc2ncc(-c3ccc(F)cc3)cc2C(=O)N([C@H](C)CO)C[C@H]1C	58.9*	-2.7	-3.8[16.7 µM]	0.2	-3.1
COc1ccc(CN(C)C[C@@H]2OCCCC[C@@H](C)Oc3ccc(NS(=O)(=O)c4cccs4)cc3C(=O)N([C@@H](C)CO)C[C@H]2C)cc1	26.7*	1.7	-10.8[16.7 µM]	0.0	5.6
SMILES	DENV2 CPE	rRNA inh HTS	miR-122 sensor	E-sel inducer	Cneo AK release
Cc1ccsc1C(=O)N1CCc2ccccc2C1	-0.3	-3.5	-3.8	-0.6	-0.3
COc1cccc(-c2ccc3c(c2)[C@H]2[C@H](CCN2S(=O)(=O)c2ccccc2C)[C@@H](CO)N3)c1	8.3	0.2	96.7*[16.7 µM]	-0.1	58.4
O=C1C(=Cc2ccccn2)CCc2ccccc21	38.1*	-5.2	-1.3	4.3	-2.3
O=C(C[C@@H]1C[C@@H]2c3cc(NC(=O)NC4CCCC4)ccc3O[C@@H]2[C@H](CO)O1)NCc1ccc(Cl)cc1	/	2.3	/	/	/
O=C(c1ccc(Cl)c(S(=O)(=O)N2CCCCCC2)c1)N1CCN(c2ccccc2O)CC1	-1.1	-44.2*	/	-0.8	/
N=C1C(c2nc3ccccc3s2)=C(O)CN1NC(=O)c1ccco1	2.7	14.3	3.5	32.8*	-1.2
C/C=C/c1ccc(C2[C@H]3CNC[C@@H]2N3Cc2cc(OC)cc(OC)c2)cc1 (stereo partly drawn)	-1.4	6.2	/	0.4	/
CN(C)S(=O)(=O)c1ccc(Cl)c(NC(=O)CSc2nc3c(cc2C#N)C(=O)CC(C)(C)C3)c1	30.8*	7.3	0.3	/	4.1
O=[N+]([O-])/C=C\c1ccc(N2CCOCC2)cc1	3.8	-19.1*	/	/	/
C[C@@H]1CCCCO[C@@H](CN(C)C(=O)Nc2ccc(C(F)(F)F)cc2)[C@H](C)CN([C@H](C)CO)C(=O)c2cc(NS(=O)(=O)c3ccccc3)ccc2O1	38.4*	5.3	-14.4[16.7 µM]	0.0	-0.7
COCC(=O)Nc1ccc2c(c1)OC[C@H](C)N(C(C)=O)C[C@H](C)[C@@H](OC)CN(C)C2=O	-10.7	0.8	/	0.1	/
COc1ccc(C(C)(C)C)cc1S(=O)(=O)n1ccnc1C	-3.1	2.2	94.8*	/	/
Cc1cc(C)c2sc(NNC(=O)C3COc4ccccc4O3)nc2c1 (stereo not drawn)	3.5	-44.8	-3.9	83.3*	0.0
COC(=O)[C@@H](NS(=O)(=O)c1cc(Br)ccc1Br)C(C)C	0.4	-26.5*	34.9	4.2	-3.2
CCOc1ccc(CNC(=S)NCc2ccc(OCC)cc2)cc1	1.0	13.9	/	/	/
COc1ccccc1NC(=O)CNC(c1ccccc1)c1ccccc1	-2.2	-8.1	6.9	-7.9	-0.6
Cc1noc(C)c1S(=O)(=O)Nc1ccc2c(c1)CC(=O)N([C@H](C)CO)C[C@H](C)[C@@H](CN(C)Cc1ccc(C(=O)Nc3ccccc3N)cc1)O2	39.9*	-6.2	/	/	/
Cc1cccc(NS(=O)(=O)c2ccc(S(=O)(=O)N3CCCC3)cc2)c1	?	-5.6	23.9	206.0*	-1.6
COc1cccc(-c2cnc3c(c2)C(=O)N([C@H](C)CO)C[C@H](C)[C@H](CN(C)Cc2ccc(C(=O)O)cc2)O3)c1	-2.5	-0.3	-5.7[16.7 µM]	0.0	-0.5
CC(C)NC(=O)N1C2CN(Cc3ccc(F)cc3)CC1C2c1ccc(Br)cc1 (stereo not drawn)	/	-15.4	/	/	/
Cc1ccc(S(=O)(=O)N[C@H]2CC[C@H](CC(=O)NCCCN(C)C)O[C@H]2CO)cc1	-6.0	6.6	/	0.9	2.9
O=C1OC(c2ccccc2)(N(Nc2ccccc2)c2ccccc2)c2ccccc21 (stereo not drawn)	23.9*	1.2	3.9	-0.5	0.1
COc1cc(OC)cc(C(=O)NNC(=O)CCCOc2ccccc2)c1	3.2	14.4	-3.9	/	0.2
C[C@@H](NC(=O)[C@H]1[C@H](CO)[C@H]2Cn3c(ccc(-c4cccc(F)c4)c3=O)[C@H]2N1C)c1ccccc1	4.0	-0.1	/	-0.2	/
O=[N+]([O-])c1ccccc1Nc1ccccc1[N+](=O)[O-]	-9.0	5.0	-2.9	0.0	-1.2
